Read-outs that look alike come from different tables or passages of the source.
Tests used:
H4IIE cells [1] = type: cell-based; settings: 24 hr
P-glycoprotein (PgP) = test: P-glycoprotein; type: cell-based, rat; settings: H4IIE cells, MTT, 24 hr, single exposure concentration (20 or 50 μM), without CSA
H4IIE cells [2] = test: CeeTox analysis composite; type: cell-based, rat; settings: H4IIE cells, 24 hr
S. typhimurium TA989 = test: Ames test for mutagenicity, frame-shift strain; type: cell-based; settings: first TA98 column; for TA98+S9: with S9, up to 10 μM; for TA98−S9: without S9, up to 10 μM
CYP2C9 = CYP2C9 (Homo sapiens, UniProt P11712); test: Cloe Screen Cytochrome P450 Inhibition assay; type: in vitro ADME
CYP2C9, sequence (P11712 whole entry): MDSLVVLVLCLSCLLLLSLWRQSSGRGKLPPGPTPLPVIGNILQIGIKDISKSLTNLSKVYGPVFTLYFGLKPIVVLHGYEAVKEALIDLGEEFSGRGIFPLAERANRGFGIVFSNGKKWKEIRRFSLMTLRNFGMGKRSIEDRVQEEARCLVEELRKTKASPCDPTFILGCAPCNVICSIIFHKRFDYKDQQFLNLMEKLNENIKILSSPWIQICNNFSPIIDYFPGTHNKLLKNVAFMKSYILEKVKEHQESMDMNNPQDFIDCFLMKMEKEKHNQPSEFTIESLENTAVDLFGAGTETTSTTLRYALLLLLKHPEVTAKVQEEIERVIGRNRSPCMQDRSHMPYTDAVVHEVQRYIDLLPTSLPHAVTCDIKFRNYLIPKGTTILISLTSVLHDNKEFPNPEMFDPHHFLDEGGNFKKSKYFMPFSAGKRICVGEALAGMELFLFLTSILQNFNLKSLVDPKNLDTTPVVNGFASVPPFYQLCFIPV

CYP3A4 = CYP3A4 (Homo sapiens, UniProt P08684); test: Cloe Screen Cytochrome P450 Inhibition assay; type: in vitro ADME
CYP3A4, sequence (P08684 2-503): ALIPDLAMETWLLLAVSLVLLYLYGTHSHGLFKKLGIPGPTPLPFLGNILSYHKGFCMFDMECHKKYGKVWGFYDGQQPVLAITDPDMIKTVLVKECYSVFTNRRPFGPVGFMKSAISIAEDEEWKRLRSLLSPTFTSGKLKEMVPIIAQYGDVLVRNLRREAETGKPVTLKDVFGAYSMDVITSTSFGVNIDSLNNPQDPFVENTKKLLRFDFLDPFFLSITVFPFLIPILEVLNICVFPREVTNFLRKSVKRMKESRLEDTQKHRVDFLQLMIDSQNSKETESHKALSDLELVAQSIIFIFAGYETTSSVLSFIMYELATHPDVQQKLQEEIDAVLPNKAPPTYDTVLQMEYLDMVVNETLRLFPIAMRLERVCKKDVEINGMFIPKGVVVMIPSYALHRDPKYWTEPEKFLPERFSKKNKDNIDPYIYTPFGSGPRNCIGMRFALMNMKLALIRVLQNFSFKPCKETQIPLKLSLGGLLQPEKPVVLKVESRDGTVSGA

CYP2D6 = CYP2D6 (Homo sapiens, UniProt P10635); test: Cloe Screen Cytochrome P450 Inhibition assay; type: in vitro ADME
CYP2D6, sequence (P10635 whole entry): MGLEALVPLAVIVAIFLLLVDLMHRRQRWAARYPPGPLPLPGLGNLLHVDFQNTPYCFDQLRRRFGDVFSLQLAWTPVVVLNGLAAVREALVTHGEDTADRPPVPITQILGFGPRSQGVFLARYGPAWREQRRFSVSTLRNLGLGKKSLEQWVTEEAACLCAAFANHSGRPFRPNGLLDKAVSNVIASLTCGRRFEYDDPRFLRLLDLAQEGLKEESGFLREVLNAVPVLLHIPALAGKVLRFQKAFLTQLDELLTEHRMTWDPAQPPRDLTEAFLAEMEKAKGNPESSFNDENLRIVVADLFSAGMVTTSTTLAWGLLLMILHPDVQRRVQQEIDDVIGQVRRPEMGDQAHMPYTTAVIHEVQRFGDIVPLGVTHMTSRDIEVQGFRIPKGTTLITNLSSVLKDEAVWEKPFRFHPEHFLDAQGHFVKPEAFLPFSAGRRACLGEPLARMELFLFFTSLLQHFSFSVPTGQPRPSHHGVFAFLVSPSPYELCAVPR
How it was run: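 Run blinded. […] Metabolite formation was monitored by LC-MS/MS. IC50 was calculated from the decrease in metabolite formation relative to vehicle control. Quinidine served as positive control inhibitor.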

CYP2C19 = CYP2C19 (Homo sapiens, UniProt P33261); test: Cloe Screen Cytochrome P450 Inhibition assay; type: in vitro ADME
CYP2C19, sequence (P33261 whole entry): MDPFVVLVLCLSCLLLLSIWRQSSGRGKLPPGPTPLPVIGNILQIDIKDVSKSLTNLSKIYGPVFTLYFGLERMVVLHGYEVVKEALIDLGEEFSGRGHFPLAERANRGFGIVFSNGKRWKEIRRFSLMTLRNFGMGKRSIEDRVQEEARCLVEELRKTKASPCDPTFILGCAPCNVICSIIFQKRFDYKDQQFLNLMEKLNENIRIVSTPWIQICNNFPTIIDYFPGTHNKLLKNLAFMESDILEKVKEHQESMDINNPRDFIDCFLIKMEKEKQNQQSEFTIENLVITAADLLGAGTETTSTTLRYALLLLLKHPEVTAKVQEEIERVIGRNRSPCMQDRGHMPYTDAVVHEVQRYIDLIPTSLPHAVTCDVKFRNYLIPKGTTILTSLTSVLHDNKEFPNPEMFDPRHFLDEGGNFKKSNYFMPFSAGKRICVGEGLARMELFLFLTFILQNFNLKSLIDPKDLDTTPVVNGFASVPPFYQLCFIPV

H4IIE cells [3] = test: CeeTox cellular ATP content; settings: 24 hr
H4IIE cells [4] = test: CeeTox cell mass; settings: 24 hr
H4IIE cells [5] = test: CeeTox membrane toxicity; settings: 24 hr, α-GST leakage
[6] = test system: Intracellular glutathione (GSH); test: CeeTox intracellular glutathione; settings: H4IIE cells
8-Isoprostane (8-ISO) = test: CeeTox lipid peroxidation measured as 8-isoprostane; settings: H4IIE cells, 8-ISO score
Caspase 3 = test: CeeTox apoptosis; type: cell-based, rat; settings: H4IIE cells
CYP1A2 = biological target: T1, CYP1A2 (Homo sapiens, UniProt P05177); test: Cloe Screen Cytochrome P450 Inhibition assay; type: in vitro ADME
T1 sequence (P05177 1-516): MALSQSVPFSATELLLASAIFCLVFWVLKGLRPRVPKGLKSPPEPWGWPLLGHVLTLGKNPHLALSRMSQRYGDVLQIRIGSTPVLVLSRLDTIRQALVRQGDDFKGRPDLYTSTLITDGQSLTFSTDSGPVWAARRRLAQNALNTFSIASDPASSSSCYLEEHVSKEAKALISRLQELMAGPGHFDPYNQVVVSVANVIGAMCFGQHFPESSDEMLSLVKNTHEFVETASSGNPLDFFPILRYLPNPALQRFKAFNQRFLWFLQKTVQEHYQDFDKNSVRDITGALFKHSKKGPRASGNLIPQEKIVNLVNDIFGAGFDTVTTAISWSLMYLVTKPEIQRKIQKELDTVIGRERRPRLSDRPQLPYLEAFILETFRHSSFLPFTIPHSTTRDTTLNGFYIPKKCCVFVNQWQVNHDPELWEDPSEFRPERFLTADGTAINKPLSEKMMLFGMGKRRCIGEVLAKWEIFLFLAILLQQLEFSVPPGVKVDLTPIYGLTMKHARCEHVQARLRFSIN

MDR1-MDCK cells = test: BBB penetration; type: in vitro ADME, canine; settings: classification from Papp A→B and efflux
How it was run: (§1)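 MDCK cells transfected with human MDR1 (P-gp) were grown to a confluent monolayer over 4 days. Test compound was added apically, and A→B transport was followed over 60 min; B→A transport was also measured. Compound on each side was quantified by GC/MS. Papp was calculated for both directions, and efflux ratio = Papp B→A/Papp A→B. High BBB potential: Papp A→B ≥3.0×10⁻⁶ cm/s and efflux <3.0.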

P-glycoprotein (MDR1) = test: BBB penetration; type: in vitro ADME, canine; settings: dog, MDCK-MDR1
How it was run: as §1

HT22 cells = test: In vitro ischemia assay; type: cell-based; settings: Mus musculus, HT-22, read-out: HT22 EC50 (nM)
How it was run: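 Mouse HT22 hippocampal cells were grown in DMEM with 10 % FCS and seeded at 5×10^3 cells/well. Next day, medium was changed to DMEM with 7.5 % dialyzed FCS, and cells were exposed to 20 µM iodoacetic acid with or without varying test compound concentrations for 2 h. Medium was then replaced with compound-containing medium without IAA for 20 h. Viability was read by MTT (5 µg/ml, 4 h, 37 °C), solubilized in DMF/SDS pH 4.7, A570.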

mouse cortical neurons = test: Cortical neuron glutamate excitotoxicity neuroprotection assay; type: cell-based; settings: tested at 0.1 μM

Compound	MTT TC50 (H4IIE cells [1]) [µM]	% Control(Compound) (P-glycoprotein (PgP)) [% Control]	TA98+S9 (S. typhimurium TA989)	TA98−S9 (S. typhimurium TA989)	ATP TC50 (H4IIE cells [3]) [µM]	Cell Mass TC50 (H4IIE cells [4]) [µM]	MemTox TC50 (H4IIE cells [5]) [µM]	Total GSH TC50 [6] [µM]	Membrane Lipid Peroxidation (8-Isoprostane (8-ISO))	BBB Potential (MDR1-MDCK cells)	Papp A→B at 60 min (P-glycoprotein (MDR1)) [×10⁻⁶ cm/s]	efflux ratio at 60 min (P-glycoprotein (MDR1))	other results
O=c1c(O)c(-c2ccc(O)c(O)c2)oc2c1ccc1ccccc12 [CSMC-6, 3,3',4'-trihydroxy alpha-naphthoflavone]	71	68.3	Negative (Not mutagenic < 10 μM (NEGATIVE))	Negative (Not mutagenic < 10 μM (NEGATIVE))	81	80	282	87	0				minimum TC50 (H4IIE cells [2]; lowest of the CeeTox endpoints): 71 µM; TC50 for all general toxicity measures (range over endpoints) (H4IIE cells [2]; range across CeeTox endpoints): 71 to 282 µM; IC50 (CYP2C9; read-out: CYP2C9 IC50, human liver microsomes, substrate Tolbutamide): > 10 µM; IC50 (CYP3A4; read-out: CYP3A4 IC50, human liver microsomes, substrate head: Mephenytoin): > 10 µM; IC50 (CYP2D6; read-out: CYP2D6 IC50, human liver microsomes, substrate DextroM): > 10 µM; IC50 (CYP2C19; read-out: CYP2C19 IC50, human liver microsomes, substrate head: Midazolam): > 10 µM
CCCc1ccc2oc(-c3ccc(O)c(O)c3)c(O)c(=O)c2c1 [CSMC-13, 6-propyl-3,3',4'-trihydroxy flavone]	83	87.9	Negative (Not mutagenic < 10 μM (NEGATIVE))	Negative (Not mutagenic < 10 μM (NEGATIVE))	58	78	>300	252	2 (2 = Concentration related increase with maximum values ≥ 15 pg/mL)	low	0.1	1	Caspase 3 Activity (Index/Dose): dose (Caspase 3; dose at which the index was seen): 100; Caspase 3 Activity (Index/Dose): index (Caspase 3; index of RFU): 1 (0–200 = 1); IC50 (CYP1A2): > 25 µM; IC50 (CYP2C9): > 10 µM; IC50 (CYP3A4): > 10 µM; IC50 (CYP2D6): > 10 µM; IC50 (CYP2C19): > 10 µM
O=c1c(O)c(-c2ccc(O)c(O)c2)oc2cc(O)ccc12 [Fisetin, 3,3',4',7-tetrahydroxyflavone, reference compound]										low	2.96	0.7	EC50 (HT22 cells): 4000 nM; Neuroprotection of mouse cortical neurons against glutamate (mouse cortical neurons): did not confer neuroprotection
